According to ChEMBL document CHEMBL1140048, “NO-donors. Part 17: Synthesis and antimicrobial activity of novel ketoconazole-NO-donor hybrid compounds” (Bioorg Med Chem, 2008):
Converted amounts (≈) assume the structure as drawn.

What was measured:
Aspergillus fumigatus [1] = test: Antifungal activity against Aspergillus fumigatus after 24 hrs by broth microdilution method; format: functional
Procedure, shortened: (§1)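 Broth microdilution per NCCLS in RPMI 1640 (L-glutamine, MOPS, no bicarbonate). An 8 mM stock in DMSO/methanol 1:10 is serially diluted twofold; NONOate salts go through 0.1 M NaOH, with only the last step in medium. Inoculum is 6×10^3 CFU/mL final. A. fumigatus and A. terreus are incubated 24 h at 37 °C; others at 30 °C. MIC is the lowest dilution without visible growth, read nephelometrically.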

Aspergillus niger [2] = test: Antifungal activity against Aspergillus niger after 24 hrs by broth microdilution method; format: functional; procedure, shortened: as §1
Nakaseomyces glabratus [3] = test: Antifungal activity against Candida glabrata after 24 hrs by broth microdilution method; format: functional; procedure, shortened: as §1
Aspergillus terreus [4] = test: Antifungal activity against Aspergillus terreus after 24 hrs by broth microdilution method; format: functional; procedure, shortened: as §1
Candida albicans [5] = test: Antifungal activity against Candida albicans after 24 hrs by broth microdilution method; format: functional; procedure, shortened: as §1
[6] = test system: Sporobolomyces salmonicolor; test: Antifungal activity against Sporobolomyces salmonicolor after 24 hrs by broth microdilution method; format: functional; procedure, shortened: as §1
Fusarium oxysporum [7] = test: Antifungal activity against Fusarium oxysporum after 24 hrs by agar diffusion method
Penicillium chrysogenum [8] = test: Antifungal activity against Penicillium notatum after 24 hrs by broth microdilution method; format: functional; procedure, shortened: as §1
Aspergillus fumigatus [9] = test: Ratio of MIC for drug to ketoconazole against Aspergillus fumigatus; format: functional
Procedure, shortened: (§2)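 FIC is calculated as the MIC of the test compound divided by the MIC of ketoconazole. Both MICs come from 24 h NCCLS broth microdilution in RPMI 1640/MOPS, starting from an 8 mM stock in twofold dilutions, at 6×10^3 CFU/mL. Incubation is at 37 °C for A. fumigatus and A. terreus and at 30 °C for the other strains.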

Fusarium oxysporum [10] = test: Ratio of MIC for drug to ketoconazole against Fusarium oxysporum; format: functional
[11] = test system: Sporobolomyces salmonicolor; test: Ratio of MIC for drug to ketoconazole against Sporobolomyces salmonicolor; format: functional; procedure, shortened: as §2
Penicillium chrysogenum [12] = test: Ratio of MIC for drug to ketoconazole against Penicillium notatum; format: functional; procedure, shortened: as §2
Candida albicans [13] = test: Ratio of MIC for drug to ketoconazole against Candida albicans; format: functional; procedure, shortened: as §2
Nakaseomyces glabratus [14] = test: Ratio of MIC for drug to ketoconazole against Candida glabrata; format: functional; procedure, shortened: as §2
Aspergillus terreus [15] = test: Ratio of MIC for drug to ketoconazole against Aspergillus terreus; format: functional; procedure, shortened: as §2
Aspergillus niger [16] = test: Ratio of MIC for drug to ketoconazole against Aspergillus niger; format: functional; procedure, shortened: as §2
[17] = Chemical stability of compound assessed as half life of nitric oxide release at pH 7.4; format: physicochemical; details: buffer
Candida = test: Antifungal activity against Candida sp. by microdilution assay; format: functional
Procedure, shortened: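 Broth microdilution per NCCLS guidelines in RPMI 1640 (L-glutamine, MOPS, no bicarbonate). An 8 mM stock in DMSO/methanol (1:10) was serially diluted twofold in medium; NONOate sodium salts were diluted in 0.1 M NaOH, with only the final step in medium, used at once. Final inoculum 6×10^3 CFU/mL, 30 °C, 24 h. MIC read nephelometrically as the lowest dilution with no visible growth.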

Structure (SMILES) | MIC (Aspergillus fumigatus [1]) | MIC (Aspergillus niger [2]) | MIC (Nakaseomyces glabratus [3]) | MIC (Aspergillus terreus [4]) | MIC (Candida albicans [5]) | MIC [6] | MIC (Fusarium oxysporum [7]) | MIC (Penicillium chrysogenum [8]) | Ratio (Aspergillus fumigatus [9]) | Ratio (Fusarium oxysporum [10]) | Ratio [11] | Ratio (Penicillium chrysogenum [12]) | Ratio (Candida albicans [13]) | Ratio (Nakaseomyces glabratus [14]) | Ratio (Aspergillus terreus [15]) | Ratio (Aspergillus niger [16]) | t1/2 [17] | MIC (Candida)
COCO/N=[N+](\[O-])N1CCN(c2ccccc2)CC1 | > 2000 µM | > 2000 µM | > 2000 µM | > 2000 µM | > 2000 µM | > 2000 µM | > 2000 µM | > 2000 µM |  |  |  |  |  |  |  |  |  | 
O=C(CO[N+](=O)[O-])N1CCN(c2ccc(OC[C@H]3CO[C@](Cn4ccnc4)(c4ccc(Cl)cc4Cl)O3)cc2)CC1 | 25 µM (≈ 14.8 µg/mL) | 12.5 µM (≈ 7.41 µg/mL) | 1.56 µM (≈ 0.924 µg/mL) | 12.5 µM (≈ 7.41 µg/mL) | 25 µM (≈ 14.8 µg/mL) | 0.16 µM (≈ 0.0948 µg/mL) | 100 µM (≈ 59.2 µg/mL) | 2.5 µM (≈ 1.48 µg/mL) | 0.4 | 0.2 | 0.1 | 0.31 | 1 | 0.12 | 0.4 | 0.2 |  | 
O=[N+]([O-])OCCN1CCN(c2ccccc2)CC1 | > 2000 µM | > 2000 µM | > 2000 µM | > 2000 µM | > 2000 µM | > 2000 µM | > 2000 µM | > 2000 µM |  |  |  |  |  |  |  |  |  | 
CC(=O)N1CCN(c2ccc(OCC3COC(Cn4ccnc4)(c4ccc(Cl)cc4Cl)O3)cc2)CC1 (stereo not drawn) [KETOCONAZOLE] | 62.5 µM (≈ 33.2 µg/mL) | 62.5 µM (≈ 33.2 µg/mL) | 12.5 µM (≈ 6.64 µg/mL) | 31.2 µM (≈ 16.6 µg/mL) | 25 µM (≈ 13.3 µg/mL) | 1.56 µM (≈ 0.829 µg/mL) | 500 µM (≈ 266 µg/mL) | 8 µM (≈ 4.25 µg/mL) |  |  |  |  |  |  |  |  |  | 
c1ccc(N2CCNCC2)cc1 [PHENYLPIPERAZINE] | > 2000 µM | > 2000 µM | > 2000 µM | > 2000 µM | > 2000 µM | > 2000 µM | > 2000 µM | > 2000 µM |  |  |  |  |  |  |  |  |  | 
[Na+].[O-]/N=[N+](\[O-])N1CCN(c2ccc(OC[C@H]3CO[C@](Cn4ccnc4)(c4ccc(Cl)cc4Cl)O3)cc2)CC1 | 200 µM | 100 µM | 12.5 µM | 100 µM | 100 µM | 1.25 µM | 200 µM | 20 µM | 3.2 | 0.4 | 0.8 | 2.5 | 4 | 1 | 3.2 | 1.6 | 4.5 min | 
NCCN(CCN)/[N+]([O-])=N/O |  |  |  |  |  |  |  |  |  |  |  |  |  |  |  |  |  | 2000 µg/mL (≈ 12.3 mM)
NCCCN(CCCN)N(O)N=O |  |  |  |  |  |  |  |  |  |  |  |  |  |  |  |  |  | 5000 µg/mL (≈ 26.1 mM)
Clc1ccc([C@@]2(Cn3ccnc3)OC[C@H](COc3ccc(N4CCNCC4)cc3)O2)c(Cl)c1 | 2000 µM (≈ 979 µg/mL) | 2000 µM (≈ 979 µg/mL) | 50 µM (≈ 24.5 µg/mL) | 2000 µM (≈ 979 µg/mL) | 25 µM (≈ 12.2 µg/mL) | 25 µM (≈ 12.2 µg/mL) | 2000 µM (≈ 979 µg/mL) | 250 µM (≈ 122 µg/mL) | 32 | 4 | 16 | 31.25 | 1 | 4 | 64 | 32 |  | 
CC(C)(CO[N+](=O)[O-])C(=O)N1CCN(c2ccc(OC[C@H]3CO[C@](Cn4ccnc4)(c4ccc(Cl)cc4Cl)O3)cc2)CC1 | 3.13 µM (≈ 1.99 µg/mL) | 1.56 µM (≈ 0.99 µg/mL) | 3.13 µM (≈ 1.99 µg/mL) | 1.56 µM (≈ 0.99 µg/mL) | 6.25 µM (≈ 3.97 µg/mL) | 0.6 µM (≈ 0.381 µg/mL) | 25 µM (≈ 15.9 µg/mL) | 8 µM (≈ 5.08 µg/mL) | 0.05 | 0.05 | 0.38 | 1 | 0.25 | 0.25 | 0.05 | 0.025 |  | 
COCO/N=[N+](\[O-])N1CCN(c2ccc(OC[C@H]3CO[C@](Cn4ccnc4)(c4ccc(Cl)cc4Cl)O3)cc2)CC1 | 8 µM (≈ 4.75 µg/mL) | 4 µM (≈ 2.37 µg/mL) | 3.13 µM (≈ 1.86 µg/mL) | 8 µM (≈ 4.75 µg/mL) | 25 µM (≈ 14.8 µg/mL) | 2 µM (≈ 1.19 µg/mL) | 250 µM (≈ 148 µg/mL) | 1.56 µM (≈ 0.926 µg/mL) | 0.13 | 0.5 | 1.3 | 0.2 | 1 | 0.25 | 0.26 | 0.06 |  | 
O=C(CO/N=[N+](\[O-])N1CCCC1)N1CCN(c2ccc(OC[C@H]3CO[C@](Cn4ccnc4)(c4ccc(Cl)cc4Cl)O3)cc2)CC1 | 125 µM (≈ 82.6 µg/mL) | 62.5 µM (≈ 41.3 µg/mL) | 12.5 µM (≈ 8.26 µg/mL) | 62.5 µM (≈ 41.3 µg/mL) | 25 µM (≈ 16.5 µg/mL) | 2 µM (≈ 1.32 µg/mL) | 1000 µM (≈ 661 µg/mL) | 8 µM (≈ 5.28 µg/mL) | 2 | 2 | 1.3 | 1 | 1 | 1 | 2 | 1 |  | 
[O-]/[N+](=N\O)N1CCN(c2ccccc2)CC1 | > 2000 µM | > 2000 µM | > 2000 µM | > 2000 µM | > 2000 µM | > 2000 µM | > 2000 µM | > 2000 µM |  |  |  |  |  |  |  |  |  | 
CCO/N=[N+](\[O-])N1CCN(c2ccc(OC[C@H]3CO[C@](Cn4ccnc4)(c4ccc(Cl)cc4Cl)O3)cc2)CC1 | 12.5 µM (≈ 7.22 µg/mL) | 1.56 µM (≈ 0.901 µg/mL) | 3.13 µM (≈ 1.81 µg/mL) | 3.13 µM (≈ 1.81 µg/mL) | 50 µM (≈ 28.9 µg/mL) | 0.16 µM (≈ 0.0924 µg/mL) | 50 µM (≈ 28.9 µg/mL) | 1.25 µM (≈ 0.722 µg/mL) | 0.2 | 0.1 | 0.1 | 0.16 | 2 | 0.25 | 0.1 | 0.025 |  | 
O=C(CO/N=[N+](\[O-])N1CCCC1)N1CCN(c2ccccc2)CC1 | > 2000 µM | > 2000 µM | > 2000 µM | > 2000 µM | > 2000 µM | > 2000 µM | > 2000 µM | > 2000 µM |  |  |  |  |  |  |  |  |  | 
CC(C)(CO[N+](=O)[O-])C(=O)N1CCN(c2ccccc2)CC1 | > 2000 µM | > 2000 µM | > 2000 µM | > 2000 µM | > 2000 µM | > 2000 µM | > 2000 µM | > 2000 µM |  |  |  |  |  |  |  |  |  | 
O=[N+]([O-])OCCN1CCN(c2ccc(OC[C@H]3CO[C@](Cn4ccnc4)(c4ccc(Cl)cc4Cl)O3)cc2)CC1 | 1000 µM (≈ 578 µg/mL) | 250 µM (≈ 145 µg/mL) | 6.25 µM (≈ 3.62 µg/mL) | 1000 µM (≈ 578 µg/mL) | 12.5 µM (≈ 7.23 µg/mL) | 15.6 µM (≈ 9.02 µg/mL) | 1000 µM (≈ 578 µg/mL) | 62.5 µM (≈ 36.2 µg/mL) | 16 | 2 | 10 | 7.81 | 0.5 | 0.5 | 32 | 4 |  | 
CCO/N=[N+](\[O-])N1CCN(c2ccccc2)CC1 | > 2000 µM | > 2000 µM | > 2000 µM | > 2000 µM | > 2000 µM | > 2000 µM | > 2000 µM | > 2000 µM |  |  |  |  |  |  |  |  |  | 
O=C(CO[N+](=O)[O-])N1CCN(c2ccccc2)CC1 | > 2000 µM | > 2000 µM | > 2000 µM | > 2000 µM | > 2000 µM | > 2000 µM | > 2000 µM | > 2000 µM |  |  |  |  |  |  |  |  |  | 
